# Results published in ChEMBL document CHEMBL2407075, “Sulphonamido-quinoxalines: search for anticancer agent” (Eur J Med Chem, 2013).
# Tested on: NCI-H23
# Experiment: Growth inhibition of human NCI-H23 cells at 10 uM after 48 hrs by sulforhodamine B assay
# Format: functional
# Conditions: NCI-H23, 48 h, read-out: GI
# Outline: (§1)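 Single-dose screen at 10 µM across the NCI 60 panel. Cells in RPMI 1640 with 5% FBS and 2 mM L-glutamine, plated at 5000–40,000/well and preincubated 24 h at 37 °C, 5% CO2. Drug in DMSO, 48 h exposure. Fixed with TCA, stained with SRB, A515 read. Percent growth is taken relative to untreated control, and inhibition is 100 minus growth.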
row,SMILES,inhibition of growth at 10 µM [%]
1,NC(=S)NNS(=O)(=O)c1ccc2nc(-c3ccccc3)c(-c3ccccc3)nc2c1,11.6
2,COc1ccccc1NS(=O)(=O)c1ccc2nc(-c3ccccc3)c(-c3ccccc3)nc2c1,23

# Tested on: PC-3
# Experiment: Growth inhibition of human PC3 cells at 10 uM after 48 hrs by sulforhodamine B assay
# Format: functional
# Conditions: PC-3, 48 h, read-out: GI
# Outline: as §1
row,SMILES,inhibition of growth at 10 µM [%]
1,NC(=S)NNS(=O)(=O)c1ccc2nc(-c3ccccc3)c(-c3ccccc3)nc2c1,34.6
2,COc1ccccc1NS(=O)(=O)c1ccc2nc(-c3ccccc3)c(-c3ccccc3)nc2c1,52.8

# Tested on: OVCAR-3
# Experiment: Growth inhibition of human OVCAR3 cells at 10 uM after 48 hrs by sulforhodamine B assay
# Format: functional
# Conditions: OVCAR-3, 48 h, read-out: GI
# Outline: as §1
row,SMILES,inhibition of growth at 10 µM [%]
1,NC(=S)NNS(=O)(=O)c1ccc2nc(-c3ccccc3)c(-c3ccccc3)nc2c1,1.84
2,COc1ccccc1NS(=O)(=O)c1ccc2nc(-c3ccccc3)c(-c3ccccc3)nc2c1,13.5

# Tested on: Malme-3M
# Experiment: Growth inhibition of human MALME-3M cells at 10 uM after 48 hrs by sulforhodamine B assay
# Format: functional
# Conditions: read-out: GI
# Outline: as §1
row,SMILES,inhibition of growth at 10 µM [%]
1,NC(=S)NNS(=O)(=O)c1ccc2nc(-c3ccccc3)c(-c3ccccc3)nc2c1,2.94
2,COc1ccccc1NS(=O)(=O)c1ccc2nc(-c3ccccc3)c(-c3ccccc3)nc2c1,1.87

# Tested on: not listed separately
# Experiment: Growth inhibition of human HCC2998 cells at 10 uM after 48 hrs by sulforhodamine B assay
# Format: functional
# Conditions: HCC 2998, 48 h, read-out: GI
# Outline: (§2)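 NCI-60 one-dose primary screen at a single 10 µM concentration. Cells in RPMI 1640 with 5% FBS, preincubated 24 h at 37 °C, 5% CO2. Drug exposure 48 h, then TCA fixation, SRB staining and absorbance at 515 nm. Percent growth calculated against time-zero and untreated control wells, then converted to percent growth inhibition.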
row,SMILES,inhibition of growth at 10 µM [%]
1,NC(=S)NNS(=O)(=O)c1ccc2nc(-c3ccccc3)c(-c3ccccc3)nc2c1,8.92
2,COc1ccccc1NS(=O)(=O)c1ccc2nc(-c3ccccc3)c(-c3ccccc3)nc2c1,19.9

# Tested on: KM12
# Experiment: Growth inhibition of human KM12 cells at 10 uM after 48 hrs by sulforhodamine B assay
# Format: functional
# Conditions: KM12, 48 h, read-out: GI
# Outline: as §1
row,SMILES,inhibition of growth at 10 µM [%]
1,NC(=S)NNS(=O)(=O)c1ccc2nc(-c3ccccc3)c(-c3ccccc3)nc2c1,15.9
2,COc1ccccc1NS(=O)(=O)c1ccc2nc(-c3ccccc3)c(-c3ccccc3)nc2c1,8.62

# Tested on: ACHN
# Experiment: Growth inhibition of human ACHN cells at 10 uM after 48 hrs by sulforhodamine B assay
# Format: functional
# Conditions: read-out: GI
# Outline: (§3)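 Single-dose NCI-60 prescreen at 10 µM for 48 h at 37 °C and 5% CO2, using cells grown in RPMI 1640 with 5% FBS and 2 mM glutamine. Protein was measured by SRB after TCA fixation: 10% final for adherent lines, 16% for suspension lines. Absorbance was read at 515 nm. Percent growth inhibition was obtained by subtracting percent growth from 100.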
row,SMILES,inhibition of growth at 10 µM [%]
1,NC(=S)NNS(=O)(=O)c1ccc2nc(-c3ccccc3)c(-c3ccccc3)nc2c1,1.83
2,COc1ccccc1NS(=O)(=O)c1ccc2nc(-c3ccccc3)c(-c3ccccc3)nc2c1,13.1

# Tested on: CCRF-CEM
# Experiment: Growth inhibition of human CCRF-CEM cells at 10 uM after 48 hrs by sulforhodamine B assay
# Format: functional
# Conditions: read-out: GI
# Outline: as §3
row,SMILES,inhibition of growth at 10 µM [%]
1,NC(=S)NNS(=O)(=O)c1ccc2nc(-c3ccccc3)c(-c3ccccc3)nc2c1,35.8
2,COc1ccccc1NS(=O)(=O)c1ccc2nc(-c3ccccc3)c(-c3ccccc3)nc2c1,49.8

# Tested on: NCI-H460
# Experiment: Growth inhibition of human NCI-H460 cells at 10 uM after 48 hrs by sulforhodamine B assay
# Format: functional
# Conditions: NCI-H460, 48 h, read-out: GI
# Outline: as §1
row,SMILES,inhibition of growth at 10 µM [%]
1,NC(=S)NNS(=O)(=O)c1ccc2nc(-c3ccccc3)c(-c3ccccc3)nc2c1,15.6
2,COc1ccccc1NS(=O)(=O)c1ccc2nc(-c3ccccc3)c(-c3ccccc3)nc2c1,45.5

# Tested on: SF-268
# Experiment: Growth inhibition of human SF268 cells at 10 uM after 48 hrs by sulforhodamine B assay
# Format: functional
# Conditions: SF-268, 48 h, read-out: GI
# Outline: as §1
row,SMILES,inhibition of growth at 10 µM [%]
1,NC(=S)NNS(=O)(=O)c1ccc2nc(-c3ccccc3)c(-c3ccccc3)nc2c1,2.92
2,COc1ccccc1NS(=O)(=O)c1ccc2nc(-c3ccccc3)c(-c3ccccc3)nc2c1,23.8

# Tested on: RPMI-8226
# Experiment: Growth inhibition of human RPMI8226 cells at 10 uM after 48 hrs by sulforhodamine B assay
# Format: functional
# Conditions: RPMI-8226, 48 h, read-out: GI
# Outline: as §1
row,SMILES,inhibition of growth at 10 µM [%]
1,NC(=S)NNS(=O)(=O)c1ccc2nc(-c3ccccc3)c(-c3ccccc3)nc2c1,46.4
2,COc1ccccc1NS(=O)(=O)c1ccc2nc(-c3ccccc3)c(-c3ccccc3)nc2c1,65.7

# Tested on: T47D
# Experiment: Growth inhibition of human T47D cells at 10 uM after 48 hrs by sulforhodamine B assay
# Format: functional
# Conditions: read-out: GI
# Outline: as §1
row,SMILES,inhibition of growth at 10 µM [%]
1,NC(=S)NNS(=O)(=O)c1ccc2nc(-c3ccccc3)c(-c3ccccc3)nc2c1,42.6
2,COc1ccccc1NS(=O)(=O)c1ccc2nc(-c3ccccc3)c(-c3ccccc3)nc2c1,63.9

# Tested on: SK-MEL-2
# Experiment: Growth inhibition of human SK-MEL-2 cells at 10 uM after 48 hrs by sulforhodamine B assay
# Format: functional
# Conditions: SK-MEL-2, 48 h, read-out: GI
# Outline: as §1
row,SMILES,inhibition of growth at 10 µM [%]
1,NC(=S)NNS(=O)(=O)c1ccc2nc(-c3ccccc3)c(-c3ccccc3)nc2c1,7.94
2,COc1ccccc1NS(=O)(=O)c1ccc2nc(-c3ccccc3)c(-c3ccccc3)nc2c1,25

# Tested on: SF-539
# Experiment: Growth inhibition of human SF539 cells at 10 uM after 48 hrs by sulforhodamine B assay
# Format: functional
# Conditions: SF-539, 48 h, read-out: GI
# Outline: as §1
row,SMILES,inhibition of growth at 10 µM [%]
1,NC(=S)NNS(=O)(=O)c1ccc2nc(-c3ccccc3)c(-c3ccccc3)nc2c1,21.7
2,COc1ccccc1NS(=O)(=O)c1ccc2nc(-c3ccccc3)c(-c3ccccc3)nc2c1,24.7

# Tested on: HT-29
# Experiment: Growth inhibition of human HT-29 cells at 10 uM after 48 hrs by sulforhodamine B assay
# Format: functional
# Conditions: HT-29, 48 h, read-out: GI
# Outline: as §2
row,SMILES,inhibition of growth at 10 µM [%]
1,NC(=S)NNS(=O)(=O)c1ccc2nc(-c3ccccc3)c(-c3ccccc3)nc2c1,30.8
2,COc1ccccc1NS(=O)(=O)c1ccc2nc(-c3ccccc3)c(-c3ccccc3)nc2c1,63.9

# Tested on: OVCAR-5
# Experiment: Growth inhibition of human OVCAR5 cells at 10 uM after 48 hrs by sulforhodamine B assay
# Format: functional
# Conditions: OVCAR-5, 48 h, read-out: GI
# Outline: as §1
row,SMILES,inhibition of growth at 10 µM [%]
1,NC(=S)NNS(=O)(=O)c1ccc2nc(-c3ccccc3)c(-c3ccccc3)nc2c1,4.85
2,COc1ccccc1NS(=O)(=O)c1ccc2nc(-c3ccccc3)c(-c3ccccc3)nc2c1,12.7

# Tested on: UACC-62
# Experiment: Growth inhibition of human UACC62 cells at 10 uM after 48 hrs by sulforhodamine B assay
# Format: functional
# Conditions: UACC-62, 48 h, read-out: GI
# Outline: as §1
row,SMILES,inhibition of growth at 10 µM [%]
1,NC(=S)NNS(=O)(=O)c1ccc2nc(-c3ccccc3)c(-c3ccccc3)nc2c1,24.3
2,COc1ccccc1NS(=O)(=O)c1ccc2nc(-c3ccccc3)c(-c3ccccc3)nc2c1,23.4

# Tested on: SK-MEL-5
# Experiment: Growth inhibition of human SK-MEL-5 cells at 10 uM after 48 hrs by sulforhodamine B assay
# Format: functional
# Conditions: SK-MEL-5, 48 h, read-out: GI
# Outline: as §1
row,SMILES,inhibition of growth at 10 µM [%]
1,NC(=S)NNS(=O)(=O)c1ccc2nc(-c3ccccc3)c(-c3ccccc3)nc2c1,39.1
2,COc1ccccc1NS(=O)(=O)c1ccc2nc(-c3ccccc3)c(-c3ccccc3)nc2c1,61.4

# Tested on: MCF7
# Experiment: Growth inhibition of human MCF7 cells at 10 uM after 48 hrs by sulforhodamine B assay
# Format: functional
# Conditions: MCF7, 48 h, read-out: GI
# Outline: as §1
row,SMILES,inhibition of growth at 10 µM [%]
1,NC(=S)NNS(=O)(=O)c1ccc2nc(-c3ccccc3)c(-c3ccccc3)nc2c1,18.9
2,COc1ccccc1NS(=O)(=O)c1ccc2nc(-c3ccccc3)c(-c3ccccc3)nc2c1,31.8

# Tested on: A498
# Experiment: Growth inhibition of human A498 cells at 10 uM after 48 hrs by sulforhodamine B assay
# Format: functional
# Conditions: A498, 48 h, read-out: GI
# Outline: as §3
row,SMILES,inhibition of growth at 10 µM [%]
1,NC(=S)NNS(=O)(=O)c1ccc2nc(-c3ccccc3)c(-c3ccccc3)nc2c1,26.8
2,COc1ccccc1NS(=O)(=O)c1ccc2nc(-c3ccccc3)c(-c3ccccc3)nc2c1,42.8

# Tested on: SN12C
# Experiment: Growth inhibition of human SN12C cells at 10 uM after 48 hrs by sulforhodamine B assay
# Format: functional
# Conditions: read-out: GI
# Outline: as §1
row,SMILES,inhibition of growth at 10 µM [%]
1,NC(=S)NNS(=O)(=O)c1ccc2nc(-c3ccccc3)c(-c3ccccc3)nc2c1,6.98
2,COc1ccccc1NS(=O)(=O)c1ccc2nc(-c3ccccc3)c(-c3ccccc3)nc2c1,32.6

# Tested on: CAKI-1
# Experiment: Growth inhibition of human CAKI-1 cells at 10 uM after 48 hrs by sulforhodamine B assay
# Format: functional
# Conditions: CAKI-1, 48 h, read-out: GI
# Outline: as §3
row,SMILES,inhibition of growth at 10 µM [%]
1,NC(=S)NNS(=O)(=O)c1ccc2nc(-c3ccccc3)c(-c3ccccc3)nc2c1,2.94
2,COc1ccccc1NS(=O)(=O)c1ccc2nc(-c3ccccc3)c(-c3ccccc3)nc2c1,23.9

# Tested on: not listed separately
# Experiment: Growth inhibition of human NCI-ADR-RES cells at 10 uM after 48 hrs by sulforhodamine B assay
# Format: functional
# Conditions: read-out: GI
# Outline: as §1
row,SMILES,inhibition of growth at 10 µM [%]
1,NC(=S)NNS(=O)(=O)c1ccc2nc(-c3ccccc3)c(-c3ccccc3)nc2c1,11.9
2,COc1ccccc1NS(=O)(=O)c1ccc2nc(-c3ccccc3)c(-c3ccccc3)nc2c1,41

# Tested on: HCT-15
# Experiment: Growth inhibition of human HCT15 cells at 10 uM after 48 hrs by sulforhodamine B assay
# Format: functional
# Conditions: HCT-15, 48 h, read-out: GI
# Outline: as §2
row,SMILES,inhibition of growth at 10 µM [%]
1,NC(=S)NNS(=O)(=O)c1ccc2nc(-c3ccccc3)c(-c3ccccc3)nc2c1,29.9
2,COc1ccccc1NS(=O)(=O)c1ccc2nc(-c3ccccc3)c(-c3ccccc3)nc2c1,44.7

# Tested on: LOX IMVI
# Experiment: Growth inhibition of human LOXIMVI cells at 10 uM after 48 hrs by sulforhodamine B assay
# Format: functional
# Conditions: read-out: GI
# Outline: as §1
row,SMILES,inhibition of growth at 10 µM [%]
1,NC(=S)NNS(=O)(=O)c1ccc2nc(-c3ccccc3)c(-c3ccccc3)nc2c1,11.2
2,COc1ccccc1NS(=O)(=O)c1ccc2nc(-c3ccccc3)c(-c3ccccc3)nc2c1,23.3

# Tested on: UO-31
# Experiment: Growth inhibition of human UO31 cells at 10 uM after 48 hrs by sulforhodamine B assay
# Format: functional
# Conditions: UO-31, 48 h, read-out: GI
# Outline: as §1
row,SMILES,inhibition of growth at 10 µM [%]
1,NC(=S)NNS(=O)(=O)c1ccc2nc(-c3ccccc3)c(-c3ccccc3)nc2c1,13.7
2,COc1ccccc1NS(=O)(=O)c1ccc2nc(-c3ccccc3)c(-c3ccccc3)nc2c1,22.8

# Tested on: SR
# Experiment: Growth inhibition of human SR cells at 10 uM after 48 hrs by sulforhodamine B assay
# Format: functional
# Conditions: read-out: GI
# Outline: as §1
row,SMILES,inhibition of growth at 10 µM [%]
1,NC(=S)NNS(=O)(=O)c1ccc2nc(-c3ccccc3)c(-c3ccccc3)nc2c1,50
2,COc1ccccc1NS(=O)(=O)c1ccc2nc(-c3ccccc3)c(-c3ccccc3)nc2c1,81.9
